Data taken from ChEMBL document CHEMBL4052637, “Discovery and Characterization of R/S-N-3-Cyanophenyl-N'-(6-tert-butoxycarbonylamino-3,4-dihydro-2,2-dimethyl-2H-1-benzopyran-4-yl)urea, a New Histone Deacetylase Class III Inhibitor Exerting Antiproliferative Activity against Cancer Cell Lines” (J Med Chem, 2017).
Activity calls are given as the source filed them. The calls are words filed in the database; no cut-off is given here.

How the values were obtained:
[1] = tested on: SK-MEL-5; assay: Growth inhibition of human SK-MEL-5 cells after 48 hrs by SRB assay; type: functional; conditions: SK-MEL-5, 48 h
[2] = tested on: COLO 205; assay: Growth inhibition of human COLO205 cells after 48 hrs by SRB assay; type: functional; conditions: COLO 205, 48 h
[3] = target: T1, NAD-dependent protein deacetylase sirtuin-1 (Homo sapiens) (UniProt Q96EB6); assay: Inhibition of SIRT1 in human U373 cells assessed as increase of histone H3K56 acetylation at 10 to 25 after 8 to 24 hrs by Western blotting method; type: cell-based
T1 sequence (whole entry): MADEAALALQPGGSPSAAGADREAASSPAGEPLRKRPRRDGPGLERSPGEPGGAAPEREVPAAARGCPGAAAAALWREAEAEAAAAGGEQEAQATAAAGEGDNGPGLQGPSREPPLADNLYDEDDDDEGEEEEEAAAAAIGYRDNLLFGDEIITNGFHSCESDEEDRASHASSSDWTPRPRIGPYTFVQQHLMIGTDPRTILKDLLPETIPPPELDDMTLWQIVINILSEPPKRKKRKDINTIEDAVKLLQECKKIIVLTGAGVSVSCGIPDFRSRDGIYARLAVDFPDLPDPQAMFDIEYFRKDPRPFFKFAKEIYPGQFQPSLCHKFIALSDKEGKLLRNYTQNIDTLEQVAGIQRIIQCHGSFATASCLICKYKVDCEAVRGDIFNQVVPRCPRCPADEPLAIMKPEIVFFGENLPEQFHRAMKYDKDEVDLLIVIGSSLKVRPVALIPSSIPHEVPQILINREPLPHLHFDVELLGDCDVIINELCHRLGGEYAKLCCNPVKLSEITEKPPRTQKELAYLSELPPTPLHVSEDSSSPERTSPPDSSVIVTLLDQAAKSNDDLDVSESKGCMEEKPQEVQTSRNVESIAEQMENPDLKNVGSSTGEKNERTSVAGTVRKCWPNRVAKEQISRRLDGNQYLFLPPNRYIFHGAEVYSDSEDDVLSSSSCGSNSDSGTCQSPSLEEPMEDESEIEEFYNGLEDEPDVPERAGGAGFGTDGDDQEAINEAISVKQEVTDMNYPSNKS
Summary of the method: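 Cells treated with the compound, then histone H3K56 acetylation assessed by Western blot on histone extracts; histone H1 or Coomassie staining as loading control.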

[4] = tested on: HCT-15; assay: Growth inhibition of human HCT15 cells after 48 hrs by SRB assay; type: functional; conditions: HCT-15, 48 h
[5] = tested on: NCI-H522; assay: Growth inhibition of human NCI-H522 cells after 48 hrs by SRB assay; type: functional; conditions: NCI-H522, 48 h
[6] = tested on: Hs 683; assay: Inhibition of 3D tumor-like growth of human Hs683 cells assessed as decrease in ATP level at 5 to 10 uM treated for 24 hrs measured after 96 hrs by CellTiter-Glo assay; type: functional, cell-based
Summary of the method: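 Spheroids were grown from a starting suspension of 1 × 10^3 cells in 25 μL. Cells were pretreated 24 h with compound, then left untreated for 96 h. Spheroids were harvested and mixed with CellTiter-Glo 3D reagent, shaken 5 min and stabilized 25 min, then luminescence was read. Mean ± SD of three independent experiments.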

[7] = tested on: A2780; assay: Antiproliferative activity against human A2780 cells after 72 hrs by MTT assay; type: functional, cell-based
Summary of the method: (§1)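 MTT assay: cells in RPMI 1640 with 10% heat-inactivated FCS at 37 °C and 5% CO2 were seeded 24 h before treatment. They were exposed 72 h to compound at 0.01–100 μM, with DMSO as solvent.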

[8] = tested on: RXF 393; assay: Growth inhibition of human RXF393 cells after 48 hrs by SRB assay; type: functional; conditions: RXF 393, 48 h
[9] = Potency index, ratio of EX-527 IC50 to test compound IC50 for human U373 cells; type: functional, U-373MG ATCC
[10] = tested on: A498; assay: Growth inhibition of human A498 cells after 48 hrs by SRB assay; type: functional; conditions: A498, 48 h
[11] = tested on: MOLT-4; assay: Growth inhibition of human MOLT4 cells after 48 hrs by SRB assay; type: functional; conditions: MOLT-4, 48 h
[12] = tested on: Hs 683; assay: Antitumor activity against CM-Dil fluorescent dye labeled human Hs683 cells xenografted in zebrafish embryo at 10 uM preincubated with tumor for 36 hrs followed by tumor implantation in zebra fish yolk sac measured after 72 hrs by fluorescence microscopy; type: functional, cell-based
Summary of the method: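 Cells were pretreated in vitro at 5 or 10 μM for 30 or 36 h and labeled with CM-DiI 2 h before injection. Then 100–200 cells were injected into the yolk sac of wild-type zebrafish 48 h post-fertilization, anesthetized in 0.02% tricaine. Embryos were kept 72 h at 28.5 °C in Danieau solution with 0.003% phenylthiourea, and fluorescence was quantified in eight fish per condition.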

[13] = target: Protein deacetylase HDAC6 (Homo sapiens) (UniProt Q9UBN7); assay: Inhibition of His-tagged recombinant human HDAC6 expressed in baculovirus infected insect cells at 0.1 to 100 uM using Fluor-de-Lys-SIRT1 as substrate after 15 mins by fluorescence assay
[14] = target: T1, NAD-dependent protein deacetylase sirtuin-1 (Homo sapiens); assay: Inhibition of SIRT1 in human U373 cells assessed as increase of histone H4 acetylation after 8 hrs by Western blotting method; type: cell-based
[15] = tested on: MDA-MB-435; assay: Growth inhibition of human MDA-MB-435 cells after 48 hrs by SRB assay; type: functional; conditions: MDA-MB-435, 48 h
[16] = tested on: MDA-MB-231; assay: Growth inhibition of human MDA-MB-231 cells after 48 hrs by SRB assay; type: functional; conditions: MDA-MB-231, 48 h
[17] = tested on: KB-HU; assay: Antiproliferative activity against human KB-HU cells overexpressing ribonucleotide reductase subunit 2 after 72 hrs by MTT assay; type: functional, cell-based; summary of the method: as §1
[18] = tested on: MCF7; assay: Growth inhibition of human MCF7 cells after 48 hrs by SRB assay; type: functional; conditions: MCF7, 48 h
[19] = tested on: SN12C; assay: Growth inhibition of human SN12C cells after 48 hrs by SRB assay; type: functional
[20] = tested on: Hs 683; assay: Inhibition of spheroid forming capacity of human Hs683 cells assessed as decrease in volume of multicellular tumor spheroids at 5 to 10 uM treated for 24 hrs measured after 96 hrs by bright field microscopic method; type: functional, cell-based
Summary of the method: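 Spheroids formed from 1 × 10^3 cells in 25 μL. Cells were pretreated 24 h with compound then left untreated 96 h, or untreated spheroids were cultured 96 h with compound. Surface measured from bright-field images; volume in voxels from 3D plots after image segmentation. Mean ± SD of three independent experiments.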

[21] = tested on: U-373MG ATCC; assay: Antiproliferative activity against human U373 cells transfected with SIRT1/2 siRNA at IC50 for MTT assay after 72 hrs by time-lapse videomicroscopy; type: functional, cell-based
[22] = tested on: HCT-116; assay: Antiproliferative activity against human HCT116 cells expressing wild type p53 after 72 hrs by MTT assay; type: functional, cell-based; summary of the method: as §1
[23] = tested on: Hs 683; assay: Induction of apoptosis in human Hs683 cells at 10 uM after 72 hrs by TUNEL method relative to control; type: functional
[24] = tested on: SW1573; assay: Antiproliferative activity against human SW1573 cells after 72 hrs by MTT assay; type: functional, cell-based; summary of the method: as §1
[25] = target: Histone deacetylase 1 (Homo sapiens) (UniProt Q13547); assay: Inhibition of His-tagged recombinant human HDAC1 expressed in baculovirus expression system at 0.1 to 100 uM using Fluor-de-Lys-SIRT1 as substrate after 15 mins by fluorescence assay
Sequence of Histone deacetylase 1 (Homo sapiens) (Q13547 whole entry): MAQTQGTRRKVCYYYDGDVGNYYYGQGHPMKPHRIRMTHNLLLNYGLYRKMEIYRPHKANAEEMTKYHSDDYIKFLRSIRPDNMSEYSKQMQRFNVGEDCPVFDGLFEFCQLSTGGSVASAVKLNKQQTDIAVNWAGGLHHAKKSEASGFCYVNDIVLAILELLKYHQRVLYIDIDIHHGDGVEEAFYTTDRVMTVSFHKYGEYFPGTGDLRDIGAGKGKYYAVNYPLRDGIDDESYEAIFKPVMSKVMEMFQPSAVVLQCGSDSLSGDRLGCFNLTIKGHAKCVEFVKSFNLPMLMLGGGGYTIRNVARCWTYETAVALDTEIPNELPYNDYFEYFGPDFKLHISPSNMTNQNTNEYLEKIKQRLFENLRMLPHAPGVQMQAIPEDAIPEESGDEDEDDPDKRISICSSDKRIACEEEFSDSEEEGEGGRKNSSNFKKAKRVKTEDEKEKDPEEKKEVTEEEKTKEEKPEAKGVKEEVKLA

Sequence of Protein deacetylase HDAC6 (Homo sapiens) (Q9UBN7 whole entry): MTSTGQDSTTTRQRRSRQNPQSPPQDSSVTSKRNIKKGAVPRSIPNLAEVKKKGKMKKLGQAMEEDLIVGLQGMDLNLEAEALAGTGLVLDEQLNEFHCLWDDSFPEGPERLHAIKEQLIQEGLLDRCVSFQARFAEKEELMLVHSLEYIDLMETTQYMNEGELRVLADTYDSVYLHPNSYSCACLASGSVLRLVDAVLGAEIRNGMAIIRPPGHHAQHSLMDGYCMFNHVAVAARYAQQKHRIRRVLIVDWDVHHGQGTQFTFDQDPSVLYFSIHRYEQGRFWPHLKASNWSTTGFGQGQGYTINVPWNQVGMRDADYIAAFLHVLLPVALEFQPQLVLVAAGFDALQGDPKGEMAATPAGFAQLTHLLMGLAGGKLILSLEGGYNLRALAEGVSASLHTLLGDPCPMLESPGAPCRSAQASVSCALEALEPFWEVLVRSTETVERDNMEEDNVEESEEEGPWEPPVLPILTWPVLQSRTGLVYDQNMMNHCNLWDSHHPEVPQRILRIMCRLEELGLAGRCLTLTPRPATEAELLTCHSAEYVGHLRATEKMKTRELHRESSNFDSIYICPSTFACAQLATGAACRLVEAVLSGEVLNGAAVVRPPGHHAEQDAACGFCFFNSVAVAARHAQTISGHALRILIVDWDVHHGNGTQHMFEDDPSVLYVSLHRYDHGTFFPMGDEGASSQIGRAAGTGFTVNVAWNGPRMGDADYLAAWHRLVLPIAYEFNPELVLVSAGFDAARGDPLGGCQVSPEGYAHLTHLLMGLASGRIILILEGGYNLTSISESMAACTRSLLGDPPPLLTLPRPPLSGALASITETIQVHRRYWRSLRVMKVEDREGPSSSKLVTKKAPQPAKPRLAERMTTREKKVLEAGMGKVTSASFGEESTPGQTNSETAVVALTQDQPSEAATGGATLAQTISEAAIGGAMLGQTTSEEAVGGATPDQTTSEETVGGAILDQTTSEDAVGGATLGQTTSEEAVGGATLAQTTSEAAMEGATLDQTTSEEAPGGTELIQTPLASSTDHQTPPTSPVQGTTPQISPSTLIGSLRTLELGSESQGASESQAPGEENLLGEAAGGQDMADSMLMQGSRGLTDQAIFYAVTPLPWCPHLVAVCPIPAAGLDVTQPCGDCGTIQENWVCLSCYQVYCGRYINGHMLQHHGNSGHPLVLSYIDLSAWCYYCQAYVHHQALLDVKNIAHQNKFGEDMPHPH

With `CC(C)(C)OC(=O)Nc1ccc2c(c1)C(NC(=O)Nc1cccc(C#N)c1)CC(C)(C)O2` (stereo not given) the GI50 [1] was 0.427 µM, the GI50 [2] was 3.55 µM and the inhibition [3] was “Active”. The GI50 [4] was 2 µM, the GI50 [5] was 3.24 µM and the inhibition [6] was “Active”. For the same compound, the Activity [7] was “Active”, the GI50 [8] was 6.17 µM and the “Ratio IC50” value [9] was 20. For the same compound, the GI50 [10] was 7.08 µM, the GI50 [11] was 2.09 µM and the Activity [12] was “Active”. For the same compound, the inhibition [13] was “inactive”, the inhibition [14] was “Dose-dependent effect” and the GI50 [15] was 1.48 µM. For the same compound, the GI50 [16] was 4.27 µM, the Activity [17] was “Active” and the GI50 [18] was 2.14 µM. For the same compound, the GI50 [19] was 5.5 µM, the inhibition [20] was “Active” and the Activity [21] was “Active”. The Activity [22] was “Active”, the Activity [23] was 25% and the Activity [24] was “Active”. The inhibition [25] was “inactive”.
